Protection from cytokine-induced ATP loss data for 37 compounds are collected here from PubChem BioAssay AID488910 (Broad Institute, 2010).

About 25 (0.1%) of roughly 20,000 compounds were called active. What follows is part of a selection rich in actives, with near analogues and random picks from the rest. Values without a mark were called inactive.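 Rule for the calls: active = mean replicate protection from cytokine-induced ATP loss at least 50% and at least 75% of replicates each reaching 50%; inconclusive = meets only one of the two criteria, mean or replicate share; inactive = fails both the mean and replicate share criteria.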

The experiment can be described thus: protection of INS-1E cells from cytokine death, primary screen, ATP luminescence, single point (AID 488910). Particulars: INS-1E cytokine-induced death, 48 h, at 10 µM, active compounds read high, normalised: neutral wells 0, positive control 100. The method, boiled down: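 Assay system: INS-1E rat insulinoma cells. Amount: 8000 cells per well. Medium: phenol-red-free RPMI with 5% fetal bovine serum. Reagent: IL-1β, TNF-α and IFN-γ cytokine mix. Doses: one compound concentration, pin transfer. Schedule: 48 h co-treatment, 10 min post-lysis read. Detection: CellTiter-Glo luminescence measuring cellular ATP.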
For `COc1cc(/C=C/C=N/NC(=O)CCCCCC(=O)Nc2ccccc2O)ccc1O`, the protection from cytokine-induced ATP loss was -1.89%. The result for `Cc1noc(C)c1NC(=O)Nc1ccc2c(c1)C(=O)N([C@H](C)CO)C[C@@H](C)[C@@H](CN(C)Cc1ccccc1)O2` reads 2.87%; that for `CC(C)NC(=O)Nc1ccc2c(c1)C(=O)N([C@@H](C)CO)C[C@@H](C)[C@H](CN(C)C(=O)NC1CCCCC1)O2`, 4.32%; that for `Cc1noc(C)c1NC(=O)Nc1ccc2c(c1)C(=O)N([C@@H](C)CO)C[C@H](C)[C@H](CN(C)Cc1ccc(-c3ccccc3)cc1)O2`, -3.13%. The result for `Cc1ccc(S(=O)(=O)Nc2ccc3c(c2)CC(=O)N([C@H](C)CO)C[C@@H](C)[C@H](CN(C)Cc2ccc(C(F)(F)F)cc2)O3)cc1` reads 4.83%; that for `C[C@@H]1CN([C@@H](C)CO)C(=O)c2cc(NS(=O)(=O)c3ccccc3)ccc2O[C@@H]1CN(C)Cc1ccc(C(=O)O)cc1`, 5.28%. Take `CC(C)NC(=O)N(C)C[C@@H]1Oc2ccc(NC(=O)CCCCCC(=O)Nc3ccccc3N)cc2C(=O)N([C@@H](C)CO)C[C@H]1C`: the protection from cytokine-induced ATP loss is 12.1%. As for `COc1ccc(NC(=O)N(C)C[C@H]2Oc3ccc(NC(=O)Nc4ccc5c(c4)OCO5)cc3C(=O)N([C@H](C)CO)C[C@H]2C)cc1`, the protection from cytokine-induced ATP loss is 3.2%.

`C[C@@H]1CN([C@H](C)CO)C(=O)Cc2cc(NS(=O)(=O)c3cccs3)ccc2O[C@@H]1CN(C)Cc1ccc(C(=O)O)cc1`: the protection from cytokine-induced ATP loss was 5.4%. The result for `C[C@@H]1CN([C@@H](C)CO)C(=O)c2cccc(NC(=O)C3CC3)c2O[C@@H]1CN(C)C` reads 3.84%; that for `COC(=O)CCCCCCC(=O)N/N=C/c1ccc(O)c(OC)c1`, 9.74%; that for `COc1ccc(NC(=O)N(C)C[C@H]2Oc3c(NC(=O)Nc4cccc5ccccc45)cccc3C(=O)N([C@H](C)CO)C[C@@H]2C)cc1`, -0.252%.

`CNC[C@H]1Oc2ccc(NS(=O)(=O)c3cn(C)cn3)cc2C(=O)N([C@@H](C)CO)C[C@@H]1C`: the protection from cytokine-induced ATP loss was -1.06%. With `COc1ccc(NC(=O)Nc2ccc3c(c2)C(=O)N([C@@H](C)CO)C[C@@H](C)[C@H](CN(C)Cc2ccc(Cl)c(Cl)c2)O3)cc1`, the protection from cytokine-induced ATP loss was -22.1%. The result for `Cc1noc(C)c1NC(=O)N(C)C[C@H]1OCCCC[C@@H](C)Oc2ccc(NC(=O)NC(C)C)cc2C(=O)N([C@H](C)CO)C[C@@H]1C` reads -5.7%; that for `C[C@@H]1CN([C@@H](C)CO)C(=O)c2cc(NC(=O)CCN3CCOCC3)ccc2O[C@H]1CN(C)C(=O)NC1CCCCC1`, 5.18%; that for `C[C@@H]1CN([C@@H](C)CO)C(=O)c2cccc(NS(=O)(=O)c3cccs3)c2O[C@@H]1CN(C)CC1CC1`, -3.04%. Take `C[C@H](CO)N1C[C@H](C)[C@H](CN(C)Cc2ccncc2)Oc2ccc(NS(=O)(=O)c3cn(C)cn3)cc2C1=O`: the protection from cytokine-induced ATP loss was -2.95%.

Take `Cc1noc(C)c1NC(=O)Nc1ccc2c(c1)CC(=O)N([C@H](C)CO)C[C@@H](C)[C@@H](CN(C)Cc1ccc(C(F)(F)F)cc1)O2`: the protection from cytokine-induced ATP loss was 10.5%. As for `C[C@H]1CN([C@@H](C)CO)C(=O)c2cc(NS(=O)(=O)c3cccs3)ccc2O[C@@H]1CN(C)C(=O)Nc1ccccc1`, the figure is 10.2%; as for `C[C@@H]1CN([C@H](C)CO)C(=O)c2cccc(NC(=O)Nc3ccc4c(c3)OCO4)c2O[C@@H]1CN(C)Cc1ccccc1`, -9.92%; as for `Cc1ccc(S(=O)(=O)Nc2ccc3c(c2)C(=O)N([C@@H](C)CO)C[C@@H](C)[C@H](CN(C)Cc2ccc(C(=O)O)cc2)O3)cc1`, 3.07%. Consider `C[C@H](CO)N1C[C@H](C)[C@@H](CN(C)C(=O)Nc2ccccc2)Oc2c(NC(=O)CCCCCC(=O)Nc3ccccc3N)cccc2C1=O`, for which the protection from cytokine-induced ATP loss is 4.22%. The result for `C[C@@H]1CN([C@@H](C)CO)C(=O)Cc2cc(NS(=O)(=O)c3cccs3)ccc2O[C@@H]1CN(C)S(=O)(=O)c1ccc(F)cc1` reads 4.38%; that for `C[C@H]1CN([C@@H](C)CO)C(=O)Cc2cc(NC(=O)Nc3ccc(F)cc3)ccc2O[C@H]1CN(C)C(=O)Nc1ccc(C(F)(F)F)cc1`, -14.8%.

As to `C[C@@H]1CCCCO[C@@H](CN(C)CC2CC2)[C@@H](C)CN([C@H](C)CO)C(=O)c2cc(NC(=O)Nc3cccc4ccccc34)ccc2O1`, the protection from cytokine-induced ATP loss was -7.95%. Consider `COC(=O)CCCCCCC(=O)N/N=C/c1cccc(Br)c1`, for which the protection from cytokine-induced ATP loss was 21.3%. For the compound `Cc1ccc(S(=O)(=O)N(C)C[C@@H]2Oc3ccc(NC(=O)c4ccncc4)cc3CC(=O)N([C@H](C)CO)C[C@H]2C)cc1`, the protection from cytokine-induced ATP loss was -0.881%. As for `C[C@H](CO)N1C[C@H](C)[C@H](CN(C)Cc2ccccc2)Oc2ccc(NC(=O)CCCCCC(=O)Nc3ccccc3N)cc2C1=O`, the figure is -0.781%; as for `C[C@@H]1CN([C@H](C)CO)C(=O)c2cc(NS(=O)(=O)c3cn(C)cn3)ccc2O[C@H]1CN(C)S(=O)(=O)c1ccc(Cl)cc1`, 0.346%; as for `CC(C)NC(=O)N(C)C[C@H]1Oc2ccc(NC(=O)Cn3cnnn3)cc2CC(=O)N([C@H](C)CO)C[C@H]1C`, -1.35%. On to `COc1ccc(CN(C)C[C@@H]2Oc3ccc(NS(=O)(=O)c4cn(C)cn4)cc3C(=O)N([C@@H](C)CO)C[C@@H]2C)cc1`, for which the protection from cytokine-induced ATP loss is 7.8%. As for `C[C@@H]1CN([C@H](C)CO)C(=O)Cc2cc(NC(=O)Nc3ccc(C(F)(F)F)cc3)ccc2O[C@@H]1CN(C)S(=O)(=O)c1ccccc1`, the figure is -5.63%; as for `C[C@@H]1CN([C@@H](C)CO)C(=O)c2cc(NC(=O)CCCN(C)C)ccc2O[C@H]1CN(C)Cc1ccccc1`, -3.08%; as for `CC(C)NC(=O)N(C)C[C@H]1Oc2c(NC(=O)C3CCCCC3)cccc2C(=O)N([C@@H](C)CO)C[C@H]1C`, 10.6%. As for `C[C@@H]1CCCCO[C@H](CN(C)Cc2ccccc2)[C@@H](C)CN([C@H](C)CO)C(=O)c2cc(NC(=O)Cc3ccccc3)ccc2O1`, the figure is -13%; as for `COc1ccc(NC(=O)N(C)C[C@H]2Oc3ccc(NC(=O)Cc4cn(C)c5ccccc45)cc3CC(=O)N([C@@H](C)CO)C[C@H]2C)cc1`, 13.3%.
